Consider 5 compounds from ChEMBL document CHEMBL1138751, “Dipeptidomimetic ketomethylene isosteres as pro-moieties for drug transport via the human intestinal di-/tripeptide transporter hPEPT1: design, synthesis, stability, and biological investigations” (J Med Chem, 2004).

Experiment [1] has as its target T1, Solute carrier family 15 member 1 (Homo sapiens, UniProt P46059).
T1 sequence (P46059 whole entry): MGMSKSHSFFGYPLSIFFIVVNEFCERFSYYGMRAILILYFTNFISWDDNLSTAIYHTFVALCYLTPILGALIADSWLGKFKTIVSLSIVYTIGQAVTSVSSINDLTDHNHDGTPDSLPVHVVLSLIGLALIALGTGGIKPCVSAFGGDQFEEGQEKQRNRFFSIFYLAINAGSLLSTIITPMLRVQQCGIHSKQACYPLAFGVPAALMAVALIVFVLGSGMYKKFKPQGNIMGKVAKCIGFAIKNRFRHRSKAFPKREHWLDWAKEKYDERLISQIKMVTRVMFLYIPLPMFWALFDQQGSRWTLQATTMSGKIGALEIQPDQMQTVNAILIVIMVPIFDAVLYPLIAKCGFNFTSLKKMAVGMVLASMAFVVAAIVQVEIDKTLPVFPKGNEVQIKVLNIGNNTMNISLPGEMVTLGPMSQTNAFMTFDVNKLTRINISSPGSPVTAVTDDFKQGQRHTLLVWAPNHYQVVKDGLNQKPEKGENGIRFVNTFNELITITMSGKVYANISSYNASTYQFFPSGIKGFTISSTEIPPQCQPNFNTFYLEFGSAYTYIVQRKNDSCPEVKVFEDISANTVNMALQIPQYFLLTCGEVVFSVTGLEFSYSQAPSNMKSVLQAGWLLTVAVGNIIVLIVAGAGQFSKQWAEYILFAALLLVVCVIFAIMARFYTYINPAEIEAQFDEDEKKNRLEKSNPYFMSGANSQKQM
As to the kind of experiment: Inhibition of [14C]Gly-Sar transport by hPEPT1 in Caco-2 cell monolayers. The format is cell-based. The method, boiled down:
(§1)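 Caco-2 monolayers on Transwell filters, used 25–27 days after seeding (TEER 354 ± 41 […]). Compound at varying concentrations plus 0.5 μCi [14C]-Gly-Sar in apical MES-buffered HBSS (pH 6.0, 0.05% BSA); HEPES buffer (pH 7.4) basolateral. Incubated 5 min at 37 °C with shaking, washed with ice-cold HBSS, and cell-associated radioactivity counted. Inhibition fitted to a Hill-type equation for IC50; Ki derived by Cheng–Prusoff using Gly-Sar Km 1.1 mM. Duplicates in three passages.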

Experiment [2] concerns the target T1, Solute carrier family 15 member 1. As to the kind of experiment: Affinity for hPEPT1 in mature Caco-2 cell monolayers using [14C]-Gly-Sar. The gist of the method:
as §1

Broadly, the IC50 is the concentration that gives 50% inhibition. The low end stands for greater potency in that assay, the high end for weaker potency in that assay. Broadly, the Ki is a dissociation constant, usually derived from enzyme kinetics or from competition with a known ligand. Turning to `CC(C)[C@H](N)C(=O)CCC(=O)OCc1ccccc1`, the IC50 in experiment [1] was found to be 134 µM. Also, the Ki in experiment [2] came to 133 µM.
On the same counts, the results for `N[C@@H](Cc1ccccc1)C(=O)CCC(=O)OCc1ccccc1` are 915 µM and 905 µM.
In turn, `N[C@@H](Cc1ccccc1)C(=O)C[C@@H](CC(=O)OCc1ccccc1)C(=O)O` gave an IC50 in experiment [1] of 69 µM. In experiment [2], this compound gave a Ki of 68 µM.
In experiment [1], `CC(C)[C@H](N)C(=O)C[C@@H](CC(=O)OCc1ccccc1)C(=O)O` gave an IC50 of 19 µM. This compound came in with a Ki in experiment [2] of 19 µM.
In the case of `NC(CC(=O)OCc1ccccc1)C(=O)CCC(=O)O` (stereo not given), half-maximal inhibition in experiment [1] (IC50) required 422 µM. Moreover, the Ki in experiment [2] is 417 µM.
